Assay results taken from ChEMBL document CHEMBL1123807, “Aldosterone antagonists. 2. New 7 alpha-(acetylthio)-15,16-methylene spirolactones” (1987).

Experiments:
Rattus norvegicus [1] = species on record: Rattus norvegicus; experiment: Ovulation inhibitory activity in rats after 30 mg peroral dose
Rattus norvegicus [2] = species on record: Rattus norvegicus; experiment: Ovulation inhibitory activity in rats after 100 mg peroral dose
[3] = biological target: T1, Progesterone receptor (Oryctolagus cuniculus) (UniProt P06186); experiment: Relative binding to progesterone receptor compared to progesterone
T1 sequence (whole entry): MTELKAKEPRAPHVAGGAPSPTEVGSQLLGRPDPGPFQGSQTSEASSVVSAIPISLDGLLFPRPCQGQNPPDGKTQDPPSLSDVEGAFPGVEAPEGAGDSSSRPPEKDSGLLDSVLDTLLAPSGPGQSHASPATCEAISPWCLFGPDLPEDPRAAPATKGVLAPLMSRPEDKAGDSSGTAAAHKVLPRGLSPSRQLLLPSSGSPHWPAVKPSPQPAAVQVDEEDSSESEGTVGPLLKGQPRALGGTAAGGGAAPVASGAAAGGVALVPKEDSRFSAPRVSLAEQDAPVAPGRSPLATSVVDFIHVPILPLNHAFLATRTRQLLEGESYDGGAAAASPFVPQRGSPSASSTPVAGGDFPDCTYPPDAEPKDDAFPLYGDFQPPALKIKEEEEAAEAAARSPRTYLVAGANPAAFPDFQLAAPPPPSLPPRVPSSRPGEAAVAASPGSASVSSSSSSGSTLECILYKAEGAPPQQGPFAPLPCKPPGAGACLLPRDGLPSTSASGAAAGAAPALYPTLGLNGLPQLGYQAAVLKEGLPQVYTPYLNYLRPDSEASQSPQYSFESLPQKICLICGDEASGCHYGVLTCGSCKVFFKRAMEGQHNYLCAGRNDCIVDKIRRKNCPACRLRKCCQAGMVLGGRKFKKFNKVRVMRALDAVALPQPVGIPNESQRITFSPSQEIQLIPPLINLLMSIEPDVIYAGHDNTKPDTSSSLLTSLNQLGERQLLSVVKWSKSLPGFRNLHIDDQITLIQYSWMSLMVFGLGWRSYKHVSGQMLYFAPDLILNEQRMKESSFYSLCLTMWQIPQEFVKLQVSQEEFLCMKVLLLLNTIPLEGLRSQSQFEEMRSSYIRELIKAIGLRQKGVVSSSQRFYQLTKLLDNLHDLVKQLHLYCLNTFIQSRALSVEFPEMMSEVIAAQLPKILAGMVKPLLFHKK
Procedure, shortened: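 Competitive binding to progesterone receptor from rabbit uterus using tritiated progesterone as ligand. Competition factor is the multiple of the concentration needed to give displacement equivalent to the standard; a high factor means weak binding.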

[4] = biological target: T1, Progesterone receptor (Oryctolagus cuniculus); experiment: Progestational activity by Clauberg test in rabbits as McPhail index after 100 mg peroral dose; assay type: functional
Procedure, shortened: (§1)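 Castrated infantile female New Zealand rabbits (800–1000 g) were primed with estradiol 0.5 μg sc daily for 6 days. They then received compound over 5 days (total 3–100 mg sc or 30–300 mg po).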

[5] = biological target: T1, Progesterone receptor (Oryctolagus cuniculus); experiment: Progestational activity by Clauberg test in rabbits as McPhail index after 300 mg peroral dose; assay type: functional
Procedure, shortened: as §1

[6] = biological target: T1, Progesterone receptor (Oryctolagus cuniculus); experiment: Progestational activity by Clauberg test in rabbits as McPhail index after 30 mg peroral dose; assay type: functional
Procedure, shortened: as §1

[7] = biological target: T1, Progesterone receptor (Oryctolagus cuniculus); experiment: Progestational activity by Clauberg test in rabbits as McPhail index after 100 mg subcutaneous dose; assay type: functional
Procedure, shortened: as §1

[8] = biological target: T1, Progesterone receptor (Oryctolagus cuniculus); experiment: Progestational activity by Clauberg test in rabbits as McPhail index after 10 mg subcutaneous dose; assay type: functional
Procedure, shortened: as §1

[9] = biological target: T1, Progesterone receptor (Oryctolagus cuniculus); experiment: Progestational activity by Clauberg test in rabbits as McPhail index after 30 mg subcutaneous dose; assay type: functional
Procedure, shortened: as §1

[10] = biological target: T2, Androgen receptor (Rattus norvegicus) (UniProt P15207); experiment: Antiandrogenic activity as prostate weight after subcutaneous administration compared to Spironolactone; assay type: functional, organism-based; details: Prostate gland
T2 sequence (whole entry): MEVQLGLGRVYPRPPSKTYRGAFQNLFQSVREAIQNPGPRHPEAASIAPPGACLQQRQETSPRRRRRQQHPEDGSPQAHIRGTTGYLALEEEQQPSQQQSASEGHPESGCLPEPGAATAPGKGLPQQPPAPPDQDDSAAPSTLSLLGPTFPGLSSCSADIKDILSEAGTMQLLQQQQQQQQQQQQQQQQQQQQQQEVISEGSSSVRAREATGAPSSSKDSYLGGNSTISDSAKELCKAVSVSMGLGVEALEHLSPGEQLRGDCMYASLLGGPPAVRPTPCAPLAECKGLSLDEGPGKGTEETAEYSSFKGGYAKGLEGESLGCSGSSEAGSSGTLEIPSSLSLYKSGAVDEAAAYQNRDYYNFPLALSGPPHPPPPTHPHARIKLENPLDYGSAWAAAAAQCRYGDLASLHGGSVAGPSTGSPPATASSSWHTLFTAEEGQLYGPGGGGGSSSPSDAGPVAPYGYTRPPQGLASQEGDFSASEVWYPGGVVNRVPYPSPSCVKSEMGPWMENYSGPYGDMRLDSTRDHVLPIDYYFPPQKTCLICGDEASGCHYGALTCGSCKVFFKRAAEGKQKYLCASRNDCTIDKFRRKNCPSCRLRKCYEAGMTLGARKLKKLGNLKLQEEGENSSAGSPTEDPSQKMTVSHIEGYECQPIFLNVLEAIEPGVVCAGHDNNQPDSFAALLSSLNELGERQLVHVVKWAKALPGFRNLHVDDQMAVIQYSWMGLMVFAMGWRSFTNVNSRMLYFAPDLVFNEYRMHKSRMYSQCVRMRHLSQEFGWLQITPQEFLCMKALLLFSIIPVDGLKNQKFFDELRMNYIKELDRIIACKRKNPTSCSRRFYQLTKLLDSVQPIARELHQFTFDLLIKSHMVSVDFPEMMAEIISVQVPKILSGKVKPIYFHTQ
Procedure, shortened: (§2)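 Castrated male Wistar SPF rats (~100 g) were dosed once daily for 12 days, sc at 1–16 mg/rat or po at 1–100 mg/rat, each with testosterone propionate 0.1 mg/rat sc; controls got Tp alone. On day 13, fresh seminal vesicle and ventral prostate weights were taken as % of Tp control. Relative potency came from regression/covariance analysis.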

[11] = biological target: T2, Androgen receptor (Rattus norvegicus); experiment: Antiandrogenic activity as seminal vesicle weight after subcutaneous administration compared to Spironolactone; assay type: functional, organism-based
Procedure, shortened: as §2

[12] = biological target: T2, Androgen receptor (Rattus norvegicus); experiment: Antiandrogenic activity after peroral administration as relative potency compared to Spironolactone; assay type: functional, organism-based
Procedure, shortened: as §2

[13] = biological target: T3, Mineralocorticoid receptor (Rattus norvegicus) (UniProt P22199); experiment: Antialdosterone activity in rats administered orally compared to Spironolactone(100)
T3 sequence (whole entry): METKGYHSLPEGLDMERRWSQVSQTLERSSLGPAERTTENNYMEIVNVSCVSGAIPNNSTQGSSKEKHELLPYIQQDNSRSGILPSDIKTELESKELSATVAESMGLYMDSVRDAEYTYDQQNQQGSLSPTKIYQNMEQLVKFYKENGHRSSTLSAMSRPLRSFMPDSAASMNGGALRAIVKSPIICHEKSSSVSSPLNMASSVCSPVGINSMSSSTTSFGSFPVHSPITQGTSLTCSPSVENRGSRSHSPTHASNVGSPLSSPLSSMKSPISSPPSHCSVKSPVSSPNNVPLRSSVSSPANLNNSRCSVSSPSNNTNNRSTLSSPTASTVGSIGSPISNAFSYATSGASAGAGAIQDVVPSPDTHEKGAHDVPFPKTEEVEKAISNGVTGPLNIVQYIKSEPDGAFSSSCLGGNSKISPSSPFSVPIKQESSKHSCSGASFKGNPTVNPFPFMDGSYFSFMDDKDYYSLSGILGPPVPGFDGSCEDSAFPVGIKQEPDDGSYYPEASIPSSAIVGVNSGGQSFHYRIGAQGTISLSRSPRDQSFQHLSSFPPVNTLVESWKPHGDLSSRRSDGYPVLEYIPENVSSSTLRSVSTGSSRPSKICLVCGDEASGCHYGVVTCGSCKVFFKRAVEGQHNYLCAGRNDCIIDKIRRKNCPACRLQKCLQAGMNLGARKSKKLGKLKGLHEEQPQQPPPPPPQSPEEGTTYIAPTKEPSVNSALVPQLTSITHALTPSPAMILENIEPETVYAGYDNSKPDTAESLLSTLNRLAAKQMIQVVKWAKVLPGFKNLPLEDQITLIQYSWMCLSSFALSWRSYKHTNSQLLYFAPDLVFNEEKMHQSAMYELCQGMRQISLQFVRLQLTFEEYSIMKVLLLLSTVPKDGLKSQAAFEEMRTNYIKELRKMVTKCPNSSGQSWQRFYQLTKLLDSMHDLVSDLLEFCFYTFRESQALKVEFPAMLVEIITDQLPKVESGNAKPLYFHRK

[14] = biological target: T1, Progesterone receptor (Oryctolagus cuniculus); experiment: Progestational activity by Clauberg test in rabbits as McPhail index after 3 mg subcutaneous dose; assay type: functional
Procedure, shortened: as §1

Rattus norvegicus [15] = species on record: Rattus norvegicus; experiment: Ovulation inhibitory activity in rats after 40 mg peroral dose

| Structure (SMILES) | Ratio [3] | McPhail index [7] | McPhail index [8] | McPhail index [9] | Relative potency [13] | further results |
| --- | --- | --- | --- | --- | --- | --- |
| CC(=O)S[C@@H]1CC2=CC(=O)C=C[C@]2(C)[C@H]2CC[C@@]3(C)[C@@H]([C@@H]4C[C@@H]4[C@@]34CCC(=O)O4)[C@H]12 (stereo in doubt) [MESPIRENONE] | – | – | – | – | – | Inhibition (Rattus norvegicus [1]): 0%; Inhibition (Rattus norvegicus [2]): 20% |
| CC(=O)S[C@@H]1CC2=CC(=O)C=C[C@]2(C)[C@H]2CC[C@@]3(C)[C@@H]([C@@H]4C[C@@H]4[C@@]34CCC(=O)O4)[C@H]12 (stereo in doubt) | 33 | 2.6 | 1.2 | 1.7 | 333 | McPhail index [4]: 1.6; McPhail index [5]: 2.8; McPhail index [6]: 1; Relative potency [10]: 0.4; Relative potency [11]: 0.2; Relative potency [12]: < 0.1 |
| CC(=O)S[C@@H]1CC2=CC(=O)C=C[C@]2(C)[C@H]2CC[C@@]3(C)[C@@H]([C@@H]4C[C@@H]4[C@@]34CCC(=O)O4)[C@H]12 (stereo in doubt; 14) | 76 | – | – | – | 115 | – |
| CC(=O)S[C@@H]1CC2=CC(=O)CC[C@]2(C)[C@H]2CC[C@@]3(C)[C@@H](CC[C@@]34CCC(=O)O4)[C@H]12 [SPIRONOLACTONE] | – | – | – | – | – | Inhibition (Rattus norvegicus [15]): 16%; Inhibition (Rattus norvegicus [2]): 20% |

Now from value to compound, other results behind:

| Ratio [3] | McPhail index [7] | McPhail index [8] | McPhail index [9] | Relative potency [13] | Structure (SMILES) | further results |
| --- | --- | --- | --- | --- | --- | --- |
| 19 | 3.1 | 2.4 | 3 | 281 | CC(=O)S[C@@H]1CC2=CC(=O)[C@@H]3C[C@@H]3C2(C)C2CCC3(C)C(C21)[C@H]1C[C@H]1[C@@]31CCC(=O)O1 (stereo partly drawn) | Relative potency [10]: 2.4; Relative potency [11]: 1 |
| 14 | – | – | – | 186 | CC(=O)S[C@@H]1CC2=CC(=O)CCC2(C)C2CCC3(C)C(C21)[C@@H]1C[C@@H]1[C@@]31CCC(=O)O1 (stereo partly drawn) | McPhail index [14]: 1.6 |
| 18 | 3.1 | 2.6 | 3.1 | 282 | CC(=O)S[C@@H]1CC2=CC(=O)CCC2(C)C2CCC3(C)C(C21)[C@H]1C[C@H]1[C@@]31CCC(=O)O1 (stereo partly drawn) | – |
| 7.8 | 3.4 | 1 | 1.6 | 228 | CC(=O)S[C@@H]1CC2=CC(=O)[C@@H]3C[C@@H]3C2(C)C2CCC3(C)C(C21)[C@@H]1C[C@@H]1[C@@]31CCC(=O)O1 (stereo partly drawn) | Inhibition (Rattus norvegicus [15]): 100% |
